Measurements taken from PMC9364358 (RSC Advances, 2022).

Columns and labels:
MOPC-315 cell line = experiment: Cytotoxicity; format: cell-based
HDAC6 = biological target: T1, HDAC6 (Homo sapiens, UniProt Q9UBN7); format: biochemical
T1 sequence (Q9UBN7 1-1215): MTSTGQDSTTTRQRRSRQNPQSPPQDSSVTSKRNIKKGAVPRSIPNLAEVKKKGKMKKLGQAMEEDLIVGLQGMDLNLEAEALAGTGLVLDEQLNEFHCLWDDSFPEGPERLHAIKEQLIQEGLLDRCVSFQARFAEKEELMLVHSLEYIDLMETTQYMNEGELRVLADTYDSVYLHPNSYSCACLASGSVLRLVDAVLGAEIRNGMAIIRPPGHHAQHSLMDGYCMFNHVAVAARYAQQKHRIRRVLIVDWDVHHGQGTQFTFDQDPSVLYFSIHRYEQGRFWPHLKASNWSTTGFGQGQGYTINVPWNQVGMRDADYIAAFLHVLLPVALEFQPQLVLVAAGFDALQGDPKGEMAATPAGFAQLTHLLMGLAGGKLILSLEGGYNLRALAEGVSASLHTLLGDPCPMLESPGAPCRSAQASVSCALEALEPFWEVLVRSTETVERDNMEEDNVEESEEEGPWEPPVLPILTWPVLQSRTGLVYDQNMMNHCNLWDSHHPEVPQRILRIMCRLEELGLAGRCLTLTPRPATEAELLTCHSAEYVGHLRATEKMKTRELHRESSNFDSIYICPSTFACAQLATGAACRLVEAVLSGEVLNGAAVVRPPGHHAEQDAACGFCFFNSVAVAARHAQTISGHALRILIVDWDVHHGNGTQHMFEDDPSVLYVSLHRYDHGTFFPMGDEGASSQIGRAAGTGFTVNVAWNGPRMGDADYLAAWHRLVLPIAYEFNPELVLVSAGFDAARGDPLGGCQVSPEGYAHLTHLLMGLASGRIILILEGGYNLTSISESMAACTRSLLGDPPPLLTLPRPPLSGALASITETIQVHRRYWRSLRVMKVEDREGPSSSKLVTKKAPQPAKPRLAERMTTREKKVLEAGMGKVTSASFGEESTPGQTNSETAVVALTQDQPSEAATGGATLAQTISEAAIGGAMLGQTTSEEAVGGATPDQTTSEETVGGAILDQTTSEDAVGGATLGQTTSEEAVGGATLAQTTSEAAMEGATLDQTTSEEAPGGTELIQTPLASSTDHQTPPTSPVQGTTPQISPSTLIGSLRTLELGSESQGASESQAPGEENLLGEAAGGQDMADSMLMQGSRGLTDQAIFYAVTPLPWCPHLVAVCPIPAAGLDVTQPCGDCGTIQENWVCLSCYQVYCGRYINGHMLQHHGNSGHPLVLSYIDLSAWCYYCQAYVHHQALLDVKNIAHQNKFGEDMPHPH
Procedure, shortened: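 HDAC6 enzyme was incubated 30 min with test compound at graded concentrations (DMSO) and HDAC substrate 2 (200 μM stock) in HDAC assay buffer with BSA (1 mg mL−1 stock). The reaction was stopped with HDAC assay developer for 15 min at room temperature, and fluorescence was read at 485/528 nm. A reference HDAC inhibitor served as positive control.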

HDACs = experiment: Fluorometric HDAC activity assay; format: cell-based; conditions: MCF-7 cells, 30 μM, 2 h
Procedure, shortened: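 MCF-7 cells grown in RPMI-1640 with 10% FBS and 1% penicillin at 37 °C, 5% CO2, then seeded at 5 × 10^3 cells/well. After 24 h, medium was replaced, and HDAC substrate plus test compound (final 30 μM) or trichostatin A was added for 2 h. Developer mix was then added for 30 min at 37 °C, and fluorescence was read (ex 368 nm, em 442 nm).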

Compound O=C(/C=C/c1cccc(S(=O)(=O)Nc2ccccc2)c1)NO [Belinostat] has an IC50 (MOPC-315 cell line; Mus musculus, MOPC 315, 24 h, MOPC-315 cell line, 24 h incubation) of 318 ± 49 nM, a Fold change (MOPC-315 cell line; potency relative to belinostat (belinostat = 1.000), MOPC-315) of 1.000 and an inhibition at 5 µM (HDAC6) of 64.5%. The “pan-HDAC inhibitory activity (HDAC activity, fluorescence signal)” value (HDACs) was “the activity was decreased”.
